Measurements published in ChEMBL document CHEMBL3243952, “Antagonists of vitamin B6. Simultaneous and stepwise modification of the 2 and 4 positions” (J Med Chem, 1977).
The source made the active and inactive calls. No cut-off for these calls is given here.

Columns and labels:
TA3 [1] = assay: Growth inhibition of mouse TA3 cells at 10^-4 M after 3 days incubation in presence of 10^-7 M pyridoxal; assay type: functional
TA3 [2] = assay: Growth inhibition of mouse TA3 cells after 3 days incubation in presence of 10^-7 M pyridoxal; assay type: functional; conditions: for IC50: Mus musculus, TA3, 72 h, read-out: ID50 (the source's name)
Method in brief: (§1)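 Mouse mammary adenocarcinoma TA3 cells were grown in stationary upright tubes with 10% horse serum and pyridoxal at 10⁻⁷ M (minimal growth) or 10⁻⁵ M. The inoculum was 50 000 cells, with compound added in an equal volume of medium. Cells were incubated for 3 days, and growth was read by protein assay. Five tubes were used per concentration, with repeats for active compounds. The 50% inhibitory concentration was derived.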

TA3 [3] = assay: Growth inhibition of mouse TA3 cells after 3 days incubation in presence of 10^-5 M pyridoxal; assay type: functional; method in brief: as §1
Pyridoxal kinase = molecular target: T1, Pyridoxal kinase (Homo sapiens, UniProt O00764); assay: Noncompetitive inhibition of pyridoxal phosphokinase (unknown origin) using ATP-gamma-[32P]
T1 sequence (O00764 whole entry): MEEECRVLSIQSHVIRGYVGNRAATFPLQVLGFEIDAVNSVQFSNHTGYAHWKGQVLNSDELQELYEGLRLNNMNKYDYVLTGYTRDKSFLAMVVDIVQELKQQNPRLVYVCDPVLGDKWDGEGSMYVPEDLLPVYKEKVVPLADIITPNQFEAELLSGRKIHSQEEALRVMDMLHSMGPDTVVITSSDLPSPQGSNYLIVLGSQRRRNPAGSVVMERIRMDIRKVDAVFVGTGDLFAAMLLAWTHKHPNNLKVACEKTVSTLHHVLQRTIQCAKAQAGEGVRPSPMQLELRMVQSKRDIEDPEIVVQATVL

## C=Cc1c(CO)cnc(CO)c1O
TA3 [1]
  inhibition: inactive

## C=Cc1ncc(CO)c(CO)c1O
TA3 [2]
  IC50: 9400 nM
TA3 [3]
  inhibition: Active

## C=Cc1ncc(COP(=O)(O)O)c(C=C)c1O
TA3 [1]
  inhibition: inactive

## C=Cc1ncc(CO)c(C)c1O.Cl
TA3 [2]
  IC50: 3000 nM
Pyridoxal kinase
  Ki: 68.1 µM
TA3 [3]
  ID50: 3.2 ×10⁻⁵ M

## Cc1c(CO)cnc(C=O)c1O
TA3 [2]
  ID50: 6 ×10⁻⁵ M
TA3 [3]
  ID50: 1.6 ×10⁻⁴ M

## Cc1ncc(CO)c(C)c1O
TA3 [2]
  ID50: 6.8 ×10⁻⁸ M
TA3 [3]
  inhibition: inactive

## C=Cc1c(CO)cnc(C)c1O
TA3 [2]
  IC50: 2.5 nM
TA3 [3]
  inhibition: inactive

## C=Cc1ncc(CO)c(C=C)c1O.Cl
TA3 [2]
  IC50: 6800 nM
TA3 [3]
  ID50: 3.2 ×10⁻⁵ M

## Cc1c(CO)cnc(/C=N/O)c1O
TA3 [1]
  inhibition (INH): 40%

## Cc1c(CO)cnc(CO)c1O
TA3 [1]
  inhibition: inactive

## Cc1c(CO)cnc(/C=N/NC(N)=S)c1O
TA3 [2]
  IC50: 2700 nM
TA3 [3]
  inhibition: Active

## C=Cc1ncc(COP(=O)(O)O)c(C)c1O
TA3 [2]
  ID50: 3.8 ×10⁻⁵ M
TA3 [3]
  ID50: 1.8 ×10⁻⁴ M
